# OX1R antag-1 – human HCRTR1 antagonism. O43613. CHO/OX1R cells, Fluo-8 calcium fluorescence, orexin A. inhibition, % at 5 µM. hit rate 0.43% among 330,000;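 active means inhibition above its plate's threshold, mean inhibition of all tested compounds on the plate plus 3 SD, cut at about 37% in these data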;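 further: 0% = orexin A challenge wells and 100% = SB-334867-A antagonist wells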
# CHO parental Ca – signal in parental CHO cells, OX1R antagonist counter-screen; parental CHO-K1, ATP-induced calcium, Fluo-8 fluorescence; inhibition, % at 5.6 µM; hit rate 0.63% among 330,000;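 active means inhibition above that plate's mean sample inhibition plus 3 SD, cut at about 26% in these data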;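 further: 0% = ATP-challenged DMSO wells and 100% = DMSO wells without ATP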
#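 Test system: parental CHO cells; detection: calcium-sensitive Fluo-8 fluorescence; evaluation: percent inhibition of calcium signal; also added: ATP as calcium-mobilizing challenge; repeats: one well per compound; control set: ATP-challenged DMSO wells low, unchallenged DMSO wells high; compound: single nominal dose of 5.6 µM per compound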
# TAAR1 agonist – human TAAR1 agonism; Q96RJ0; CHO RD-HGA16 TAAR1, Fluo-8 calcium fluorescence; vehicle wells 0%, saturating PEA agonist 100%; activation, % at 3 µM; hit rate 0.99% among 360,000; AID 624467;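 active means activation above the mean activation of all test compounds in the run plus 3 SD, cut at about 38% in these data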
# Target sequence (Q96RJ0 whole entry, looked up): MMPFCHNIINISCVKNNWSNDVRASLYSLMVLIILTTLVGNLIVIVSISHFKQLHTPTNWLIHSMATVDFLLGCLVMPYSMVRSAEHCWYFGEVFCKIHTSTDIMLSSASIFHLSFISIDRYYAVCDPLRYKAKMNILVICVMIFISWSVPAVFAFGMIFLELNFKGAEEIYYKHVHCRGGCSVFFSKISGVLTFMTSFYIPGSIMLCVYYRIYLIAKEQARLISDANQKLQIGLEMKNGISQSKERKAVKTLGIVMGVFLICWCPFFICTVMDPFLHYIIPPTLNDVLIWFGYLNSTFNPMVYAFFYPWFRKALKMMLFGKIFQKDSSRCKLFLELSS
#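 Assay system: CHO-derived RD-HGA16 cells with stable Gα16 and human TAAR1; timing: 17-24 h seeding, 75 min 37 °C dye, 30 min RT; read-out: % activation from peak over basal fluorescence ratio, DMSO-to-PEA scaled; measured by: kinetic Fluo-8 calcium fluorescence; benchmarks: low control DMSO, high control PEA (EC100); doses: 3 µM single concentration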
# TAAR1 antag – antagonists of human TAAR1. Q96RJ0. CHO RD-HGA16 TAAR1, Fluo-8 calcium fluorescence, antagonist. inhibition, % at 3 µM. hit rate 1.5% among 360,000;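 active means inhibition above a per-plate cutoff, the mean inhibition of test compounds on that plate plus 3 SD, cut at about 49% in these data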;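 further: 0% = DMSO plus EC80 beta-PEA response and 100% = DMSO alone without agonist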
#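 Test system: CHO RD-HGA16 cells bearing hTAAR1 | Reagent: β-PEA, EC80 | Compound dosing: 3 µM, single point | Schedule: Dye loading 75 min at 37 °C, then 30 min room temperature | Signal: Calcium fluorescence with Fluo-8 | Evaluation: Percent inhibition of PEA-evoked calcium signal, max/basal emission ratio | Control set: DMSO-only wells and EC80 β-PEA-stimulated wells | Repeats: Singlicate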
# GalR3 antag – blocks the human galanin receptor 3. O60755. HEK293 GalR3-CNG cAMP membrane potential fluorescence; galR3 body fused to GalR1 C-terminus. inhibition, % at 3 µM. hit rate 0.44% among 360,000. AID 651719;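 active means inhibition above the screen-wide average plus 3 SD, cut at about 13% in these data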;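 further: forskolin and galanin both at EC90 stimulate the cells; cAMP rise reported by CNG channel membrane potential dye signal; 0% = forskolin plus galanin with DMSO and 100% = forskolin alone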
# OX1R antag-2 – blocks the human orexin 1 receptor. hit rate 1.8% among 330,000. inhibition, % at 6.6 µM. OX1R-expressing cells, FRET antagonist read-out; in the data active means inhibition mostly above about 38%, no sharp cut-off; inactive means mostly below about 40%;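 further: 0% = agonist challenge alone and 100% = reference antagonist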
# TAAR1 ag conf – confirmation of human TAAR1 agonists; shares compounds with TAAR1 agonist; CHO RD-HGA16 TAAR1, Fluo-8 calcium fluorescence; scaled: DMSO 0%, maximal phenethylamine 100%; activation, % at 3 µM; hit rate 82% among 2,400;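 active means activation above a cutoff set at the run's mean compound activation plus 3 SD, cut at about 39% in these data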
# Ga16 nonsel ag – nonselective agonist in parental cells, TAAR1 agonist counter-screen; shares compounds with TAAR1 agonist; CHO-Ga16 parental, Fluo-8 calcium fluorescence; normalized to maximal ATP response, DMSO zero; activation, % at 3 µM; hit rate 50% among 2,400; AID 651787;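 active means activation above the run cutoff, the mean activation over all tested wells plus 3 SD, cut at about 12% in these data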;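 further: 0% = DMSO wells and 100% = maximal ATP response on the peak over basal ratio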
# TAAR1 desens – human TAAR1 agonist that also desensitizes the receptor; shares compounds with TAAR1 agonist; CHO RD-HGA16 hTAAR1, Fluo-8 calcium, beta-PEA response inhibition; inhibition, % at 3 µM; hit rate 46% among 2,400; AID 651951;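 active means inhibition above the run cutoff, the mean inhibition of all test compounds plus 3 SD, cut at about 49% in these data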;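 further: beta-PEA stimulus applied at its EC80; loss of beta-PEA calcium signal after compound pretreatment read as receptor desensitization; 0% = DMSO with beta-PEA at EC80 and 100% = DMSO alone without agonist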
# Ga16 antag count – counter-screen for TAAR1 agonists: nonselective Ga16 antagonists; CHO-Ga16 ATP-induced calcium, Fluo-8 fluorescence; shares compounds with TAAR1 agonist; inhibition, % at 3 µM; hit rate 39% among 2,400;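 active means inhibition above the plate's mean compound inhibition plus 3 SD, computed per plate, cut at about 22% in these data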;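 further: 0% = EC80 ATP with DMSO and 100% = DMSO wells without ATP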
# * hit, by the source's call; · = no result given; + = active, no number. Rows were chosen to be rich in hits. Some 4.3% of all compounds tested hit in one or more screens of this group.
SMILES,OX1R antag-1,CHO parental Ca,TAAR1 agonist,TAAR1 antag,GalR3 antag,OX1R antag-2,TAAR1 ag conf,Ga16 nonsel ag,TAAR1 desens,Ga16 antag count
CCOc1ccc(NS(=O)(=O)c2ccc(NC(=S)NC(C)=O)cc2)cc1,5.6,-3.7,85.5*,21.7,-5.7,10.3,74.6*,48.2*,53.4*,33.1*
CCc1nc2c(c(=O)c3ccccc3n2C)c(=O)n1C1CCCCCC1,-15.4,-7.5,65.6*,-2.6,-2.9,32.2,74.0*,55.0*,30.2,12.6
CC1(C)CCCN(C(=O)c2coc(=O)c(Br)c2)C1,·,·,78.6*,75.9*,-1.2,·,100.0*,3.4,94.8*,5.7
O=C(O)c1ccc(S(=O)(=O)Nc2ccc3c(c2)OCCO3)cc1,-19.3,-0.7,4.0,-9.2,-3.4,-3.0,·,·,·,·
CC(=O)Nc1ccc(S(=O)(=O)N(Cc2ccccc2)c2ccccn2)cc1,-1.8,-8.3,-0.8,16.0,-8.4,11.7,·,·,·,·
CC(C)CNS(=O)(=O)c1ccc(CCC(=O)O)cc1,-2.7,8.2,0.3,13.1,-1.2,24.2,·,·,·,·
C=CCN=C1NC(c2cccc(F)c2)C(C(=O)OC)=C(C)N1Cc1cccc(C(F)(F)F)c1 (configuration not stated),·,·,106.6*,92.4*,-9.8,·,88.9*,54.6*,92.5*,72.9*
O=C(c1ccc([N+](=O)[O-])o1)N1CCc2ccccc2C1,-24.2,0.0,1.4,-14.4,-2.9,23.6,·,·,·,·
CC1CCCC(C)N1C(=O)CNCc1ccc2c(c1)OCO2 (configuration not stated),-8.4,-9.3,70.7*,3.3,-7.8,15.1,22.7,4.8,-3.6,-4.7
Cc1cc(-c2ccc(C)c(S(=O)(=O)NCCCN3CCN(c4ccccc4)CC3)c2)on1,-10.2,-9.5,7.7,13.8,3.9,4.4,·,·,·,·
COC(=O)CC1(C(=O)OC)Nc2cc(Cl)c(Cl)cc2S(=O)(=O)N1O (configuration not stated),·,·,2.0,-14.9,-2.9,·,·,·,·,·
c1ccc(N/N=C(\Cc2ncc[nH]2)c2ccccc2)cc1,-20.2,-14.1,·,·,0.0,8.9,·,3.9,·,9.4
CC(C)(C)c1ccc(C(=O)NC(=S)NNC(=O)c2cccs2)cc1,33.1,30.8,173.7*,104.7*,-5.4,1.3,158.8*,129.2*,106.6*,102.4*
CCN(CC)C1=CC2=CC(=C(C#N)C#N)CCC2CC1 (configuration not stated),106.5*,99.1*,999.8*,109.2*,-3.2,28.0,+,+,106.4*,103.0*
CCCCc1c(Cc2ccccc2)ncn1CCc1ccccc1OC,·,·,49.4*,55.4*,-6.6,·,68.5*,7.0,59.9*,55.8*
CC(=O)Nc1nnc(S(=O)(=O)N2CCN(c3ccc([N+](=O)[O-])cc3Cl)CC2)s1,-23.8,-3.1,4.0,11.7,-7.8,21.1,·,·,·,·
COC(=O)c1c(-n2c(C)cc(C=O)c2C)sc2c1CCCC2,-1.5,-11.4,40.7*,72.2*,-10.8,-1.3,-3.9,0.5,0.4,3.1
CCCN1CN(CCc2ccccc2)CNC1=S,-4.6,-5.5,·,·,0.9,2.8,·,0.9,·,-0.3
Cc1nc(N)c(C#N)c(-c2ccccc2Cl)c1C,-39.5,-6.5,73.1*,-7.8,-2.8,2.2,65.7*,44.2*,5.7,9.2
COc1cc(/C=N/Nc2ccnc(=O)[nH]2)ccc1O,·,·,5.0,-10.1,-6.4,·,·,·,·,·

# Assay outcomes as filed in PubChem BioAssay.
